In series [1] the test system is Escherichia coli. The series is described as follows: Antibacterial activity against Escherichia coli ATCC 25922 after 18 hrs by 2 fold serial dilution method. Conditions: ATCC 25922, 18 h. Type of series: functional. Put shortly: (§1)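 Overnight cultures in nutrient or Mueller Hinton broth at 37 °C with shaking, diluted 50-fold into fresh MHB and grown 1.5–3 h to mid-log. Inoculum 5×10^5 CFU/mL in 2-fold serial dilutions, final range 32 to 0.015 μg/mL. MIC read visually after 18 h at 37 °C as the lowest concentration with no visible growth.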

Series [2] concerns Klebsiella pneumoniae. The series is described as follows: Antibacterial activity against multidrug resistant Klebsiella pneumoniae ATCC 700603 after 18 hrs by 2 fold serial dilution method. In kind it is functional. The following applies: Klebsiella pneumoniae, 700603, 18 h. A digest of the protocol: (§2)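 Overnight cultures at 37 °C in nutrient or Mueller Hinton broth with shaking were diluted 50-fold in MHB and grown 1.5–3 h to mid-log phase. The inoculum was 5×10^5 CFU/mL in MHB. Compounds were 2-fold serially diluted, final 32 to 0.015 μg/mL. After 18 h at 37 °C, the MIC was read visually as the lowest concentration with no visible growth.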

For series [3], the system named is Staphylococcus aureus. The series is described as follows: microbe, parasite or virus in culture. The following applies: ATCC 25923, 18 h.
The subject of series [4] is Klebsiella pneumoniae. In words: Antibacterial activity against Klebsiella pneumoniae ATCC 13883 after 18 hrs by 2 fold serial dilution method. In kind it is functional. Conditions: ATCC 13883, 18 h. A digest of the protocol:
as §1

For series [5], the system named is Pseudomonas aeruginosa. The series is described as follows: Antibacterial activity against Pseudomonas aeruginosa ATCC 27853 after 18 hrs by 2 fold serial dilution method. In kind it is functional. The following applies: ATCC 27853, 18 h. Put shortly:
as §1

Series [6] concerns Pseudomonas aeruginosa. In words: Antibacterial activity against clinical isolate polymyxin resistant Pseudomonas aeruginosa PA9704 after 18 hrs by 2 fold serial dilution method. Type of series: functional. The following applies: PA9704, 18 h. A digest of the protocol: (§3)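 Polymyxin-resistant clinical isolates were grown overnight at 37 °C in NB or MHB with shaking, diluted 50-fold in MHB and grown 1.5–3 h to mid-log phase. The inoculum was 5×10^5 CFU/mL. Compounds were 2-fold broth serial dilutions, final 32 to 0.015 μg/mL; the polymyxin controls ran 128–0.06 μg/mL. The MIC was the lowest concentration with no visible growth after 18 h at 37 °C.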

In series [7] the test system is Klebsiella pneumoniae. The series is described as follows: Antibacterial activity against Klebsiella pneumoniae ATCC BAA-2146 expressing NDM-1 after 18 hrs by 2 fold serial dilution method. In kind it is functional. Conditions: ATCC BAA-2146, 18 h. A digest of the protocol: as §2
For series [8], the system named is Pseudomonas aeruginosa. The series is described as follows: Antibacterial activity against clinical isolate polymyxin resistant Pseudomonas aeruginosa FADDI-PA070 after 18 hrs by 2 fold serial dilution method. Type of series: functional. The following applies: FADDI-PA070, 18 h. Put shortly:
as §3

The test system of series [9] is Acinetobacter baumannii. The series is described as follows: Antibacterial activity against Acinetobacter baumannii ATCC 19606 after 18 hrs by 2 fold serial dilution method. The following applies: ATCC 19606, 18 h. Type of series: functional. Put shortly: as §1
Series [10] deals with Acinetobacter baumannii. In words: Antibacterial activity against clinical isolate carbapenem and polymyxin resistant Acinetobacter baumannii Ptyela 100734512:2 after 18 hrs by 2 fold serial dilution method. Conditions: Ptyela 100734512:2, 18 h. In kind it is functional. Put shortly: as §3
Series [11] relates to Klebsiella pneumoniae. The series is described as follows: Antibacterial activity against clinical isolate carbapenem and polymyxin resistant Klebsiella pneumoniae 138-16357-20362 after 18 hrs by 2 fold serial dilution method. Type of series: functional. Conditions: 138-16357-20362, 18 h. A digest of the protocol:
as §3

Series [12] is described as follows: Cytotoxicity against human HepG2 cells after 24 hrs by resazurin assay. Type of series: cell-based. The following applies: HepG2 cells. (In general: Alamar Blue is a resazurin reagent that responds to reducing activity.)
The subject of series [13] is Escherichia coli. The series is described as follows: Antibacterial activity against Escherichia coli. In kind it is functional.
The test system of series [14] is Staphylococcus aureus. The series is described as follows: Antibacterial activity against Staphylococcus aureus. Type of series: functional.
The subject of series [15] is Klebsiella pneumoniae. The series is described as follows: Antibacterial activity against clinical isolate carbapenem and polymyxin resistant Klebsiella pneumoniae Koprana 100650661:1 after 18 hrs by 2 fold serial dilution method. Type of series: functional. Conditions: Koprana 100650661:1, 18 h. Put shortly: as §3
Series [16] deals with Pseudomonas aeruginosa. In words: Antibacterial activity against Pseudomonas aeruginosa. In kind it is functional.
The nature of series [17]: Cytotoxicity against HEK293 cells after 24 hrs by resazurin assay. Type of series: cell-based. The following applies: human, HEK293 cells.
The nature of series [18]: Cytotoxicity against primary human proximal tubule cells assessed as GGT release at 100 ug/mL by Western blot analysis.
Series [19] can be described thus: Cytotoxicity against HK2 cells assessed as GGT release by Western blot analysis. In kind it is cell-based, HK-2. The following applies: human, primary human renal proximal tubule epithelial cells; read-out: CC50. On the technique in general: In western blotting, separated proteins are transferred to a membrane and probed.
Series [20] in a line: Cytotoxicity against HK2 cells assessed as LDH release by Western blot analysis. The following applies: human, hk-2. (In general: Release of lactate dehydrogenase indicates damage to the cell membrane.)
Series [21] can be described thus: Cytotoxicity against HK2 cells assessed as LDH release by Western blot analysis. In kind it is cell-based, HK-2. Conditions: human, primary human renal proximal tubule epithelial cells; read-out: CC50.

This note sets out measurements from ChEMBL document CHEMBL3774373, “Activity and Predicted Nephrotoxicity of Synthetic Antibiotics Based on Polymyxin B” (J Med Chem, 2016).

Values after ≈ are worked out from the molar mass of the structure shown. Bridge positions count the residues as written; N and C are the ends. Square brackets hold non-standard residues; d marks the D form. Peptide text beside a SMILES is read from it. * marks the point of attachment. Benzoyl(4-OPh) = O=C(c1ccc(Oc2ccccc2)cc1)*; Octanoyl = CCCCCCCC(=O)*; Dab = NCC[C@H](N)C(=O)O

As for `CCCCCCCC(=O)N[C@H](C(=O)N[C@@H](CCN)C(=O)N[C@H]1CCNC(=O)[C@H]([C@@H](C)O)NC(=O)[C@H](CCN)NC(=O)[C@H](CCN)NC(=O)[C@H](CC(C)C)NC(=O)[C@@H](Cc2ccccc2)NC(=O)[C@H](CCN)NC1=O)[C@@H](C)O` [Octanoyl Polymixin B nonapeptide] (Octanoyl-T[Dab][Dab][Dab][dF]L[Dab][Dab]T; lactam 3-C), the MIC with Escherichia coli [1] was 1 µg/mL (≈ 0.918 µM); with Klebsiella pneumoniae [2], 2 µg/mL (≈ 1.84 µM); against Staphylococcus aureus [3], more than 32 µg/mL; in the series with Klebsiella pneumoniae [4] it was 1 µg/mL (≈ 0.918 µM); with Pseudomonas aeruginosa [5] it was 0.5 µg/mL (≈ 0.459 µM); against Pseudomonas aeruginosa [6], more than 32 µg/mL. For the same compound, the MIC against Klebsiella pneumoniae [7] was 2 µg/mL (≈ 1.84 µM); against Pseudomonas aeruginosa [8], more than 32 µg/mL; in the series with Acinetobacter baumannii [9], 2 µg/mL (≈ 1.84 µM); against Acinetobacter baumannii [10] it was more than 32 µg/mL; with Klebsiella pneumoniae [11], more than 32 µg/mL; with Escherichia coli [13], 0.03 µg/mL (≈ 0.0275 µM). The MIC against Staphylococcus aureus [14] was more than 16 µg/mL; against Klebsiella pneumoniae [15] it was more than 32 µg/mL; in the series with Pseudomonas aeruginosa [16] it was 4 µg/mL (≈ 3.67 µM). The CC50 (usually the concentration that lowers cell viability or growth by half) at 24 h in series [12] was more than 300 µM.

As for `CC(C)C[C@@H]1NC(=O)[C@@H](Cc2ccccc2)NC(=O)[C@H](CCN)NC(=O)[C@@H](NC(=O)[C@H](CCN)NC(=O)[C@@H](NC(=O)[C@H](CCN)NC(=O)c2ccc(Oc3ccccc3)cc2)[C@@H](C)O)CCNC(=O)[C@H]([C@@H](C)O)NC(=O)[C@H](CCN)NC(=O)[C@H](CCN)NC1=O` ({Benzoyl(4-OPh)}-[Dab]T[Dab][Dab][Dab][dF]L[Dab][Dab]T; lactam 4-C), the MIC is 0.5 µg/mL (≈ 0.397 µM) against Escherichia coli [1]; 0.5 µg/mL (≈ 0.397 µM) with Klebsiella pneumoniae [2]; more than 32 µg/mL in the series with Staphylococcus aureus [3]; 0.5 µg/mL (≈ 0.397 µM) against Klebsiella pneumoniae [4]; 1 µg/mL (≈ 0.794 µM) with Pseudomonas aeruginosa [5]; 32 µg/mL (≈ 25.4 µM) in the series with Pseudomonas aeruginosa [6]. For the same compound, the MIC against Klebsiella pneumoniae [7] is 0.5 µg/mL (≈ 0.397 µM); with Pseudomonas aeruginosa [8], 8 µg/mL (≈ 6.35 µM); in the series on Acinetobacter baumannii [9] it was 0.5 µg/mL (≈ 0.397 µM); in the series with Acinetobacter baumannii [10], 16 µg/mL (≈ 12.7 µM); in the series on Klebsiella pneumoniae [11], more than 32 µg/mL; against Klebsiella pneumoniae [15] it was more than 32 µg/mL. Moreover, the 50% cytotoxic concentration (CC50) at 24 h in series [17] is 296 µM; in [12], 287 µM. Moreover, the Activity result in [18] and in series [20] was “Non-toxic” each time. The cytotoxic concentration (CC50) in [19] and in series [21] was more than 128 µg/mL in each case.

Turning to `CCCCCCCC(=O)N[C@@H](CCN)C(=O)N[C@H](C(=O)NCC(=O)N[C@H]1CCNC(=O)[C@H]([C@@H](C)O)NC(=O)[C@H](CCN)NC(=O)[C@H](CCN)NC(=O)[C@H](CC(C)C)NC(=O)[C@@H](Cc2ccccc2)NC(=O)[C@H](CCN)NC1=O)[C@@H](C)O` (Octanoyl-[Dab]TG[Dab][Dab][dF]L[Dab][Dab]T; lactam 4-C), the MIC was 0.5 µg/mL (≈ 0.436 µM) with Escherichia coli [1]; 1 µg/mL (≈ 0.872 µM) against Klebsiella pneumoniae [2]; more than 64 µg/mL in the series with Staphylococcus aureus [3]; 0.5 µg/mL (≈ 0.436 µM) with Klebsiella pneumoniae [4]; 2 µg/mL (≈ 1.74 µM) against Pseudomonas aeruginosa [5]; more than 32 µg/mL against Pseudomonas aeruginosa [6]. The MIC in the series on Klebsiella pneumoniae [7] is 0.5 µg/mL (≈ 0.436 µM); against Pseudomonas aeruginosa [8] it was more than 32 µg/mL; against Acinetobacter baumannii [9], 1 µg/mL (≈ 0.872 µM); with Acinetobacter baumannii [10] it was more than 32 µg/mL; against Klebsiella pneumoniae [11], more than 32 µg/mL; against Klebsiella pneumoniae [15], more than 32 µg/mL. For the same compound, the CC50 at 24 h in series [17] and in [12] was more than 300 µM throughout. The results for the CC50 in series [19] and in [21] were more than 128 µg/mL and 122 µg/mL (≈ 106 µM), respectively.
